# Experiments:
# Mus musculus [1] = experiment: Toxicity in BDF1 mouse allografted with mouse L1210 cells at 100 mg/kg, ip administered on day 2 and 6; format: organism-based; parameters: dose 100 mg/kg, route intraperitoneal; conditions: in vivo
# Outline: (§1)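 BDF1 mice implanted ip on day 0 with L1210 lymphoid leukemia cells. Compound given ip as a suspension in saline, saline with Tween 80, or Klucel (HPC), with injections every fourth day. Multiple dose levels 400, 200 and 100 mg/kg; three- or six-mouse groups. Toxicity scored as survivors per animals started, recorded on day 5.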
# L1210 [2] = experiment: Antitumor activity against mouse L1210 cells allografted in BDF1 mouse assessed as increase in host survival time at 100 mg/kg, ip administered on day 2 and 6 relative to control; format: functional; conditions: route intraperitoneal
# Outline: (§2)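 BDF1 mice received ip L1210 lymphoid leukemia cells on day 0. Compounds were then given ip in saline, saline/Tween 80, or Klucel vehicle, repeated every fourth day at a fixed dose from the 400, 200, 100 mg/kg series. Assays used three or six mice, with vehicle-treated controls. T/C % is treated over control mean survival time, expressed as percent.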
# L1210 [3] = experiment: Antitumor activity against mouse L1210 cells allografted in BDF1 mouse assessed as increase in host survival days at 100 mg/kg, ip administered on day 2 and 6 relative to control; format: functional; conditions: route intraperitoneal
# Outline: (§3)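 L1210 lymphoid leukemia cells were implanted ip in BDF1 mice on day 0. Compounds were given ip as suspensions in saline, saline with Tween 80, or Klucel (hydroxypropylcellulose). Injections were repeated every fourth day at the same dose. Groups had three or six mice, and controls received vehicle only. The read-out was mean survival time in days for treated and control animals.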
# [4] = target: Lactoylglutathione lyase (Saccharomyces cerevisiae); experiment: Competitive inhibition of yeast glyoxalase-1 using methylglyoxal and glutathione as substrate by Lineweaver-Burk plot analysis
# [5] = target: Lactoylglutathione lyase (Saccharomyces cerevisiae); experiment: Inhibition of yeast glyoxalase-1 using methylglyoxal and glutathione as substrate; conditions: read-out: I50
# Mus musculus [6] = experiment: Toxicity in BDF1 mouse allografted with mouse L1210 cells at 200 mg/kg, ip administered on day 2 and 6; format: organism-based; parameters: dose 200 mg/kg, route intraperitoneal; conditions: in vivo; outline: as §1
# L1210 [7] = experiment: Antitumor activity against mouse L1210 cells allografted in BDF1 mouse assessed as increase in host survival time at 200 mg/kg, ip administered on day 2 and 6 relative to control; format: functional; conditions: route intraperitoneal; outline: as §2
# L1210 [8] = experiment: Antitumor activity against mouse L1210 cells allografted in BDF1 mouse assessed as increase in host survival days at 200 mg/kg, ip administered on day 2 and 6 relative to control; format: functional; conditions: route intraperitoneal; outline: as §3
# L1210 [9] = experiment: Antitumor activity against mouse L1210 cells allografted in BDF1 mouse assessed as increase in host survival time at 100 mg/kg, ip administered on day 1 relative to control; format: functional; conditions: route intraperitoneal
# L1210 [10] = experiment: Antitumor activity against mouse L1210 cells allografted in BDF1 mouse assessed as increase in host survival days at 100 mg/kg, ip administered on day 1 relative to control; format: functional; conditions: route intraperitoneal
# Mus musculus [11] = experiment: Toxicity in BDF1 mouse allografted with mouse L1210 cells at 100 mg/kg, ip administered on day 1; format: organism-based; parameters: dose 100 mg/kg, route intraperitoneal; conditions: in vivo; outline: as §1
# L1210 [12] = experiment: Antitumor activity against mouse L1210 cells allografted in BDF1 mouse assessed as increase in host survival time at 200 mg/kg, ip administered on day 1, 5, and 9 relative to control; format: functional; conditions: route intraperitoneal; outline: as §2
# L1210 [13] = experiment: Antitumor activity against mouse L1210 cells allografted in BDF1 mouse assessed as increase in host survival days at 200 mg/kg, ip administered on day 1, 5, and 9 relative to control; format: functional; conditions: route intraperitoneal; outline: as §3
# Mus musculus [14] = experiment: Toxicity in BDF1 mouse allografted with mouse L1210 cells at 200 mg/kg, ip administered on day 1, 5, and 9; format: organism-based; parameters: dose 200 mg/kg, route intraperitoneal; conditions: in vivo; outline: as §1
# L1210 [15] = experiment: Antitumor activity against mouse L1210 cells allografted in BDF1 mouse assessed as increase in host survival days at 100 mg/kg, ip administered on day 1, 5, and 9 relative to control; format: functional; conditions: route intraperitoneal; outline: as §3
# L1210 [16] = experiment: Antitumor activity against mouse L1210 cells allografted in BDF1 mouse assessed as increase in host survival time at 100 mg/kg, ip administered on day 1, 5, and 9 relative to control; format: functional; conditions: route intraperitoneal; outline: as §2
# Mus musculus [17] = experiment: Toxicity in BDF1 mouse allografted with mouse L1210 cells at 100 mg/kg, ip administered on day 1, 5, and 9; format: organism-based; parameters: dose 100 mg/kg, route intraperitoneal; conditions: in vivo; outline: as §1
# L1210 [18] = experiment: Antitumor activity against mouse L1210 cells allografted in BDF1 mouse assessed as increase in host survival days at 400 mg/kg, ip administered on day 1 relative to control; format: functional; conditions: route intraperitoneal
# L1210 [19] = experiment: Antitumor activity against mouse L1210 cells allografted in BDF1 mouse assessed as increase in host survival time at 400 mg/kg, ip administered on day 1 relative to control; format: functional; conditions: route intraperitoneal
# Mus musculus [20] = experiment: Toxicity in BDF1 mouse allografted with mouse L1210 cells at 400 mg/kg, ip administered on day 1; format: organism-based; parameters: dose 400 mg/kg, route intraperitoneal; conditions: in vivo; outline: as §1
compound,measurement,setting,value
CCCCSC(=O)C(C)O (stereo not given),Activity,Mus musculus [1],Toxic
same,Time,L1210 [2],10 days
same,T/C,L1210 [3],99%
same,Ki,[4],12.9 mM
same,IC50,[5],16.5 mM
CC(O)C(=O)SCc1ccccc1 (stereo not given),Activity,Mus musculus [6],Toxic
same,Time,L1210 [7],10.3 days
same,T/C,L1210 [8],98%
same,Ki,[4],5.5 mM
same,IC50,[5],7.1 mM
CCCCSC(=O)C(O)c1ccccc1 (stereo not given),Time,L1210 [9],9.8 days
same,T/C,L1210 [10],105%
same,Activity,Mus musculus [11],Toxic
same,Ki,[4],29.6 mM
same,IC50,[5],37.8 mM
O=C(SCc1ccccc1)C(O)c1ccccc1 (stereo not given),Time,L1210 [12],10.7 days
same,T/C,L1210 [13],100%
same,Ki,[4],6.3 mM
same,Activity,Mus musculus [14],Toxic
same,IC50,[5],8.1 mM
COC(=O)CSC(=O)C(O)c1ccccc1 (stereo not given),Time,L1210 [12],10.5 days
same,T/C,L1210 [13],103%
same,Ki,[4],8.2 mM
same,Activity,Mus musculus [14],Toxic
same,IC50,[5],10.5 mM
CCCCOC(=O)CSC(=O)C(O)c1ccccc1 (stereo not given),T/C,L1210 [15],105%
same,Time,L1210 [16],10.2 days
same,Activity,Mus musculus [17],Toxic
same,Ki,[4],34.7 mM
same,IC50,[5],44.5 mM
COC(=O)CCSC(=O)C(O)c1ccccc1 (stereo not given),T/C,L1210 [18],105%
same,Time,L1210 [19],9.8 days
same,Activity,Mus musculus [20],Toxic
same,Ki,[4],38.6 mM
same,IC50,[5],49.6 mM

# From ChEMBL document CHEMBL3272302, “Synthesis and evaluation of alpha-hydroxythiol esters as antitumor agents and glyoxalase I inhibitors” (J Med Chem, 1977)
